Test results from ChEMBL document CHEMBL1148398, “Design, synthesis, and biological evaluation of thio-containing compounds with serum HDL-cholesterol-elevating properties” (2004).

Columns and labels:
Cricetinae gen. sp. [1] = experiment: Effect of compound on total plasma cholesterol levels in 3rd group of cholesterol-fed male hamsters at 30 mg/kg/day after 14 days of treatment; conditions: Mesocricetus auratus
Rattus norvegicus [2] = experiment: Effect of compound on thyroxine levels in 5th group of normal chow-fed male rats after a dose of 20 mg/kg/day; assay type: functional, organism-based
Procedure, shortened: (§1)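 Male Sprague–Dawley CD rats, 60–80 g, on standard chow with reverse 12 h light/dark cycle. One oral gavage dose daily for 4 days, suspended in 1.3% Tween 80 and 0.25% CMC. Fasted overnight; sacrificed 24 h after the last dose. Serum TC on clinical analyzer, lipoproteins by FPLC with cholesterol per fraction, T4 on analyzer. Mean ± SEM, six rats per group.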

Rattus norvegicus [3] = experiment: Effect of compound on thyroxine levels in 6th group of normal chow-fed male rats after a dose of 50 mg/kg/day; assay type: functional, organism-based
Procedure, shortened: as §1

Rattus norvegicus [4] = experiment: Effect of compound on serum high-density lipoprotein cholesterol concentration in chow-fed male rats at a dose of 50 mg/kg/day; assay type: functional, organism-based
Procedure, shortened: (§2)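 Separate dose-response study in male Sprague–Dawley CD rats, 60–80 g, on chow. Oral gavage once daily for 4 days in 1.3% Tween 80 / 0.25% CMC; fasted overnight, bled 24 h after last dose. Apo-A1 by ELISA with rabbit anti-rat primary, alkaline phosphatase-conjugated anti-rabbit IgG and p-nitrophenyl phosphate substrate. HDL-C by FPLC fractionation. Mean ± SEM, six per group.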

Rattus norvegicus [5] = experiment: Effect of compound on serum apolipoprotein A1 concentration in chow-fed male rats at a dose of 5 mg/kg/day; assay type: functional, organism-based
Procedure, shortened: as §2

Cricetinae gen. sp. [6] = experiment: Effect of compound on very low-density lipoprotein cholesterol levels in 3rd group of cholesterol-fed male hamsters at 30 mg/kg/day after 14 days of treatment; conditions: Mesocricetus auratus
Cricetinae gen. sp. [7] = experiment: Effect of compound on aspartate aminotransferase (AST) levels in 4th group of cholesterol-fed male hamsters at 100 mg/kg/day after 14 days of treatment; conditions: Mesocricetus auratus
Rattus norvegicus [8] = experiment: Effect of compound on triglyceride levels in 4th group of normal chow-fed male rats after a dose of 10 mg/kg/day; assay type: functional, organism-based
Procedure, shortened: (§3)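 Male Sprague–Dawley CD rats (60–80 g) on Purina 5001 chow with a reverse 12 h light/dark cycle. Dosed once daily by oral gavage for 4 days, suspended in 1.3% Tween 80 / 0.25% CMC. Fasted overnight and bled 24 h after the last dose. Serum TC and glycerol-blanked TG measured enzymatically; VLDL-C by FPLC fractionation with cholesterol assay. n=6, mean ± SEM.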

Rattus norvegicus [9] = experiment: Effect of compound on high-density lipoprotein cholesterol levels in 6th group of normal chow-fed male rats after a dose of 50 mg/kg/day; assay type: functional, organism-based
Rattus norvegicus [10] = experiment: Effect of compound on alkaline phosphatase (ALKP) levels in 6th group of normal chow-fed male rats after a dose of 50 mg/kg/day; assay type: functional, organism-based
Procedure, shortened: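 Male Sprague–Dawley CD rats (60–80 g) on standard chow under a reversed 12 h light/dark cycle. Compound was suspended in 1.3% Tween 80/0.25% CMC and given as a single daily oral gavage dose for 4 days. Rats were fasted overnight and killed 24 h after the last dose. Serum ALT, AST, ALKP and LDH were read on a clinical analyzer. Weight gain was start versus end weight. Mean ± SEM, n = 6.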

Rattus norvegicus [11] = experiment: Effect of compound on high-density lipoprotein cholesterol levels in 7th group of normal chow-fed male rats after a dose of 100 mg/kg/day; assay type: functional, organism-based
Rattus norvegicus [12] = experiment: Effect of compound on high-density lipoprotein cholesterol levels in 3rd group of normal chow-fed male rats after a dose of 5 mg/kg/day; assay type: functional, organism-based
Rattus norvegicus [13] = experiment: Effect of compound on serum apolipoprotein A1 concentration in chow-fed male rats at a dose of 10 mg/kg/day; assay type: functional, organism-based
Procedure, shortened: as §2

[14] = Effect on serum lipids in 2nd group of cholesterol-fed male hamsters at 10 mg/kg/day after 14 days of treatment was evaluated as ratio of total cholesterol levels to high-density lipoprotein cholesterol levels; assay type: functional
Procedure, shortened: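 Male Syrian Golden hamsters on chow plus 0.25% cholesterol, 2 weeks before and during dosing. Oral gavage for 14 days in 2% Tween 80/saline. Fasted 4 h before sacrifice. Serum total cholesterol measured enzymatically; HDL-C from cholesterol in FPLC lipoprotein fractions; TC/HDL-C ratio calculated. Six per group, mean ± SEM.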

Rattus norvegicus [15] = experiment: Effect of compound on relative liver weight in 5th group of normal chow-fed male rats after a dose of 20 mg/kg/day; assay type: functional
Procedure, shortened: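 Chow-fed male Sprague–Dawley CD rats, 60–80 g, dosed by oral gavage once daily for 4 days in 1.3% Tween 80/0.25% CMC. Fasted overnight and sacrificed 24 h after the last dose. Liver weight expressed as % of body weight at termination. Six per group, mean ± SEM.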

Rattus norvegicus [16] = experiment: Percent change in triglycerides following oral administration of compound in normal chow-fed rats at 100 mg/kg/day for 4 days; assay type: functional
Procedure, shortened: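 Chow-fed male Sprague–Dawley CD rats, 60–80 g, gavaged 100 mg/kg/day for 4 days in 1.3% Tween 80/0.25% CMC. Fasted overnight, bled 24 h after the last dose. Total cholesterol and glycerol-blanked triglycerides read enzymatically; lipoproteins by FPLC with cholesterol per fraction. % change versus control; six per group, p < 0.05.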

Cricetinae gen. sp. [17] = experiment: Effect of compound on high-density lipoprotein cholesterol levels in 3rd group of cholesterol-fed male hamsters at 30 mg/kg/day after 14 days of treatment; assay type: functional, organism-based
Rattus norvegicus [18] = experiment: Effect of compound on total plasma cholesterol levels in 4th group of normal chow-fed male rats after a dose of 10 mg/kg/day; assay type: functional, organism-based
Procedure, shortened: as §3

[19] = Effect on serum lipids in 2nd group of normal chow-fed male rats after a dose of 2 mg/kg/day was evaluated as ratio of total plasma cholesterol levels to high-density lipoprotein cholesterol levels; assay type: functional
Procedure, shortened: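 Male Sprague–Dawley CD rats, 60–80 g, chow-fed, dosed by oral gavage daily for 4 days in 1.3% Tween 80/0.25% CMC. Fasted overnight, bled 24 h after the last dose. Serum total cholesterol by enzymatic reagent; HDL-C from cholesterol in FPLC fractions; TPC/HDL-C ratio calculated. Six per group, mean ± SEM.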

Rattus norvegicus [20] = experiment: Effect of compound on low-density lipoprotein cholesterol levels in 7th group of normal chow-fed male rats after a dose of 100 mg/kg/day; assay type: functional, organism-based
Procedure, shortened: as §1

Rattus norvegicus [21] = experiment: Effect of compound on very low-density lipoprotein cholesterol levels in 3rd group of normal chow-fed male rats after a dose of 5 mg/kg/day; assay type: functional, organism-based
Procedure, shortened: as §3

Cricetinae gen. sp. [22] = experiment: Percent change in very low-density lipoprotein cholesterol following oral administration of compound in hypercholesterolemic hamsters at 100 mg/kg/day for 14 days; assay type: functional
Procedure, shortened: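 Male Syrian Golden hamsters pre-fed chow plus 0.25% cholesterol for 2 weeks and kept on it. Dosed 100 mg/kg/day by oral gavage in 2% Tween 80/saline for 14 days. Serum total cholesterol and glycerol-blanked triglycerides read enzymatically; lipoproteins separated by FPLC with cholesterol measured in each fraction. % change versus vehicle controls; six per group, p < 0.05.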

Rattus norvegicus [23] = experiment: Effect of compound on very low-density lipoprotein cholesterol levels in 2nd group of normal chow-fed male rats after a dose of 2 mg/kg/day; assay type: functional, organism-based
Procedure, shortened: as §3

Cricetinae gen. sp. [24] = experiment: Effect of compound on thyroxine levels in 4th group of cholesterol-fed male hamsters at 100 mg/kg/day after 14 days of treatment; conditions: Mesocricetus auratus

Question: What does the source list for CCN1CC(=O)N(c2cc(Cl)ccc2C)C1=S?
Answer: Serum level (Cricetinae gen. sp. [1]): 372 mg/dL; Serum level (Rattus norvegicus [2]): 4.05 µg/dL; Serum level (Rattus norvegicus [3]): 3.47 µg/dL; Serum level (Rattus norvegicus [4]): 87.3 mg/dL; Serum level (Rattus norvegicus [5]): 72.9 mg/dL; Serum level (Cricetinae gen. sp. [6]): 91 mg/dL; Level (Cricetinae gen. sp. [7]): 424 U l-1; Serum level (Rattus norvegicus [8]): 21 mg/dL; Serum level (Rattus norvegicus [9]): 61 mg/dL; Level (Rattus norvegicus [10]): 330 U l-1; Serum level (Rattus norvegicus [11]): 76 mg/dL; Serum level (Rattus norvegicus [12]): 45 mg/dL; Serum level (Rattus norvegicus [13]): 79.2 mg/dL; Ratio [14]: 2.85; Relative liver weight (Rattus norvegicus [15]): 4.3%; Change (Rattus norvegicus [16]): -23.1%; Serum level (Cricetinae gen. sp. [17]): 156 mg/dL; Serum level (Rattus norvegicus [18]): 85 mg/dL; Ratio [19]: 1.37; Serum level (Rattus norvegicus [20]): 8.7 mg/dL; Serum level (Rattus norvegicus [21]): 3.9 mg/dL; Change (Cricetinae gen. sp. [22]): -33.4%; Serum level (Rattus norvegicus [23]): 2.8 mg/dL; Serum level (Cricetinae gen. sp. [24]): 4.02 µg/dL
